Screening data deposited in PubChem BioAssay by Sanford-Burnham Center for Chemical Genomics.
hIAP block = blocks human intestinal alkaline phosphatase; P09923; purified IAP, CDP-Star luminescence, 30 min; inhibition, % at 10 µM; actives 0.12% (n = 330,000);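 active = inhibition reaching a set limit with compound at 10 µM in the primary screen, cut at about 35% in these data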;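 also: plate controls were DMSO wells with enzyme for no effect and no-enzyme buffer wells for full effect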
Target sequence (P09923 whole entry, looked up): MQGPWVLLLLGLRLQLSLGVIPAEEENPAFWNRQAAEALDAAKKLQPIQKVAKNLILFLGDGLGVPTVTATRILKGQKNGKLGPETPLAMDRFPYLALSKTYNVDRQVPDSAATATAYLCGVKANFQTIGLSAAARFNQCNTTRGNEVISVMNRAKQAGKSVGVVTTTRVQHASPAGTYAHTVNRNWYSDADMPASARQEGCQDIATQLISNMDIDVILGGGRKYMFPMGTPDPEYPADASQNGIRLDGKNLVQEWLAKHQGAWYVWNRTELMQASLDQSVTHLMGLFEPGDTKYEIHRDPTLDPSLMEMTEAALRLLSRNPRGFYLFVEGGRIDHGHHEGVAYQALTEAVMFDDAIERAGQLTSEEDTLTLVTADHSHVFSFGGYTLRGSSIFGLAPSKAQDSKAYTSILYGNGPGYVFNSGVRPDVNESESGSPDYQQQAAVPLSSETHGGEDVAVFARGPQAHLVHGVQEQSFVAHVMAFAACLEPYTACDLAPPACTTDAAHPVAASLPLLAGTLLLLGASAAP
bIAP inhibitor = blocks bovine intestinal alkaline phosphatase activity; purified bovine IAP, CDP-star luminescence, 30 min; 190,000 tested, under 10 active; inhibition, % at 20 µM;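 active = over 50% inhibition of intestinal alkaline phosphatase at 20 µM in the single-dose screen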
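test system = bovine IAP enzyme | medium = DEA buffer 100 mM, pH 9.8, with MgCl2 1.0 mM, ZnCl2 0.02 mM | detection = luminescence | dosing = single compound dose of 20 µM, 2% DMSO final | incubation = 30 min reaction at room temperature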
mIAP activ = increases mouse intestinal alkaline phosphatase activity; activation factor at 10 µM; muIAP, CDP-Star luminescence, 30 min; active compounds read high; 1 = vehicle-only enzyme signal, 0 = enzyme-free wells; actives 0.24% (n = 330,000);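 active = activation factor of at least 2 at 20 µM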
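System: Mouse IAP enzyme | Also added: CDP-Star substrate | Dosing: Compounds dispensed in DMSO | Schedule: 30 min enzyme-substrate-compound incubation at room temperature | Technique: Chemiluminescence readout | Control set: DMSO-only wells and no-enzyme negative control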
bIAP act = intestinal alkaline phosphatase (bovine) activation; actives 0.17% (n = 200,000); activation factor at 20 µM; purified bovine IAP, CDP-star luminescence, 30 min; active compounds read high; fold of DMSO-control signal, blank-subtracted;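 active = activation factor of 2 or more at 20 µM, a signal rise over negative controls twice the positive control's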
hIAP act = increases human intestinal alkaline phosphatase activity | P09923 | purified human IAP, CDP-Star luminescence, 30 min; active compounds read high; 1 = vehicle-only enzyme, 0 = enzyme-free background | activation factor at 10 µM | actives 0.16% (n = 330,000) | AID 2524;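 active = activation factor of the enzyme at least 2-fold when tested at 20 µM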
mIAP block = mouse IAP inhibition. purified mouse IAP, CDP-Star luminescence, 30 min. actives 0.2% (n = 330,000). AID 2806. inhibition, % at 10 µM;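 active = inhibition of at least 40% at 10 µM in the primary screen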;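 also: plate controls were DMSO with enzyme for no effect and no enzyme wells for full effect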
mIAP inh confirm = mouse IAP inhibition confirmation. purified mouse IAP, CDP-Star luminescence, 30 min. actives 4.7% (n = 11,000). inhibition, % at 10 µM. shares compounds with mIAP block. AID 434971;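 active = inhibition of at least 40% at 10 µM in either of the two replicates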;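 also: plate controls were DMSO wells with enzyme for no effect and buffer wells lacking enzyme for full effect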
* marks the source's active call; other numbers are inactive results; i = inactive; x = not tested or not shown. This is a sample that favours compounds with a hit; in the whole collection about 0.72% have one here.

SMILES	hIAP block	bIAP inhibitor	mIAP activ	bIAP act	hIAP act	mIAP block	mIAP inh confirm
O=C(O)CNC(=O)c1ccc(NC(=O)/C(=C/c2ccccc2)NC(=O)c2ccccc2)cc1	-6	x	0.97	x	1.1	3	x
CCOC(=O)c1ccc(NC(=O)Nc2ccc3c(c2)OCCO3)cc1	-12	-6	2.9*	1.1	1.1	-192	-106
CC(C)(C)N(NC(=O)Nc1ccc(Cl)c(Cl)c1)C(=O)c1ccccc1	-83	-2	6.8*	1	1.8	i	-295
O=C(CSc1nc2ccccc2c(=O)n1Cc1ccco1)NCc1ccco1	16	-21	0.83	1.2	0.84	17	x
CCc1cc(Cn2nc(-c3ccccc3)cc2C(=O)NCc2cccc(Br)c2)on1	7	x	6.6*	x	0.93	i	-180
COc1ccc(C)cc1NC(=O)CCS(=O)(=O)c1cc2c(cc1Cl)NC(=O)CO2	17	x	1	x	0.83	-4	x
COc1ccc(NC(=O)CCNS(=O)(=O)c2ccc3[nH]c(=O)oc3c2)cc1Cl	13	x	0.56	x	0.87	44*	65*
N#C/C(=C\c1coc2ccc(O)cc2c1=O)C(=O)Nc1nc2ccccc2s1	2	x	0.4	x	0.98	60*	64*
CC(N=Cc1cccc(O)c1O)c1ccccc1 (stereo not given)	20	17	0.4	0.8	0.8	60*	67*
O=C1/C(=C\c2ccco2)SC(=S)N1c1ccc(O)cc1	1	8	0.22	0.9	0.99	78*	77*
CC1CC1C(=O)N(C)CC(=O)Nc1ccccc1Br (stereo not given)	-5	x	0.91	x	1.1	9	x
C(=N\C(/N=C/c1ccco1)c1ccco1)/c1ccco1	-19	-4	0.27	1	1.2	73*	75*
S=C(NCc1ccc(Cl)cc1)Nc1ccccc1Cl	11	6	1.5	0.9	0.89	-52	x
COc1ccccc1C(CC(=O)Nc1ccc(Cl)cc1)c1ccc(OC(C)C)cc1 (stereo not given)	-28	x	3.7*	0.4	1.3	-268	-91
O=C(NCC1CCN(Cc2ccccc2Cl)CC1)Nc1ccccc1F	-20	x	2	x	1.2	-97	x
CN1CCS/C1=C/C=C1\SC(=S)N(CC(=O)O)C1=O	27	x	0.7	0.4	0.73	30	x
C#CCOCCOCCOCCNc1nc(N2CCN(C(=O)CCCCCCCCCCNC(=O)[C@H](CO)n3cc(CCCSC)nn3)CC2)nc(N2CCN(C(=O)CCCCCCCCCCNC(=O)[C@H](CCCCN)n3cc(C[C@@H](C)CC)nn3)CC2)n1	-21	x	2.3*	x	1.2	-130	-183
Cc1cc(C(=O)N/N=C/c2ccc([N+](=O)[O-])o2)c(C)o1	1	x	0.53	x	0.99	47*	68*
CCOC(=O)c1ccc(NC(=O)N2CCN(Cc3ccccc3)CC2)cc1	-7	-42	0.96	1.4	1.1	4	x
O=C(Nc1cccc(Cl)c1)NC1CC2CCC1C2 (stereo not given)	-11	x	3.2*	x	1.1	-220	-164
COc1ccc(CNC(=O)Nc2cccc(C(F)(F)F)c2)cc1OC	-18	-3	2.2*	1	1.2	-116	-121
Cc1cnc(C)c(N2CCN(Cc3nc(-c4ccccc4)no3)CC2)n1	-4	-7	1	1.1	1	-5	x
O=C(c1ccc(Br)cc1)N1CCCc2ccccc21	0	x	1	x	1	-5	x
O=C(NC(=S)Nc1nc2c(s1)CSc1ccccc1-2)c1ccccc1	-15	15	0.83	0.9	1.2	17	x
O=C(COC(=O)c1ccc(Br)o1)Nc1ncc([N+](=O)[O-])s1	12	x	0.39	x	0.88	61*	59*
SMILES	hIAP block	bIAP inhibitor	mIAP activ	bIAP act	hIAP act	mIAP block	mIAP inh confirm
CC(=O)Nc1ccc(C=NNc2ccc([N+](=O)[O-])cc2S(=O)(=O)Nc2ccccc2C(=O)O)cc1	11	x	0.68	x	0.89	32	x
Cc1sc(-n2c(C)cc(/C=C3\SC(=S)NC3=O)c2C)c(C#N)c1C	5	20	0.5	0.8	0.95	50*	64*
CCOc1ccc(C(C)=O)cc1CSc1nc2nc(C)cc(C)n2n1	0	-3	0.98	1	1	2	x
S=c1[nH]nc(-c2ccco2)n1/N=C/C=C/c1ccco1	10	7	0.31	0.9	0.9	69*	70*
NC1=NC(c2ccc(Br)cc2)n2c(nc3ccccc32)N1 (stereo not given)	3	-94	1.1	1.9	0.97	-7	x
O=C(Nc1cccc(-c2cccc(Cl)c2)c1)C1CCN(Cc2ccc(CO)o2)CC1	-12	x	4*	x	1.1	-296	-161
O=C(NCC1CC1)Nc1ccc(Cl)cc1	-9	x	1.1	x	1.1	-9	x
CCOC(=O)c1sc(NC(=O)CSc2nc(C)cc(-c3ccccc3)n2)c(C#N)c1C	0	15	0.82	0.9	1	18	x
CCN1CCN(CC(O)COC(c2ccccc2)c2ccccc2C)CC1 (stereo not given)	-4	x	0.99	x	1	1	x
CC(C)c1ccc(NC(=O)CSc2nc3ccsc3c(=O)n2CCC(=O)O)cc1	-4	x	1.1	x	1	-7	x
CN(C)c1ccc(S(=O)(=O)NCC(=O)NCc2ccccc2)cc1[N+](=O)[O-]	11	x	0.97	x	0.89	3	x
CN(C(=O)COC(=O)c1ccccc1NCc1ccco1)c1c(N)n(Cc2ccccc2)c(=O)[nH]c1=O	14	x	0.92	x	0.86	8	x
Cc1nc2ccccn2c1C(=O)NNC(=S)Nc1ccc(Cl)cc1	7	4	0.87	1	0.93	13	x
COc1ccc(-c2cc(=O)c3c(O)cc(O)cc3o2)cc1	12	x	0.97	x	0.88	3	x
CC(=O)N1CCOc2ccc(S(=O)(=O)N3C(C)CCCC3C)cc21 (stereo not given)	12	x	0.91	x	0.88	9	x
CC(C)C(C(=O)O)N1C(=O)/C(=C/C=C/c2ccco2)SC1=S (stereo not given)	-11	23	0.34	0.8	1.1	66*	74*
Cc1cc(-c2csc(N)n2)c(C)n1Cc1ccco1	9	-8	0.49	1.1	0.91	51*	43*
O=C(c1cc(NC(=O)C23CC4CC(CC(C4)C2)C3)cc(NC(=O)C23CC4CC(CC(C4)C2)C3)c1)N1CCCCC1	6	13	2.1*	0.9	0.94	-106	-106
COc1ccc2c(c1)sc(=NC(=O)CS(=O)(=O)c1ccc(F)cc1)n2C	12	x	0.94	x	0.88	6	x
O=c1c(OC2OC(CO)C(O)C(O)C2OC2OC(CO)C(O)C(O)C2O)c(-c2ccc(O)cc2)oc2cc(O)cc(O)c12 (stereo not given)	-11	x	0.57	x	1.1	43*	55*
Cc1ccc(C2=NOC(C)(c3nnc(Cc4ccccc4)o3)C2)cc1 (stereo not given)	-19	x	1.1	x	1.2	-8	x
CC(=O)Oc1cc2cccc(OC(C)=O)c(=O)c2c(OC(C)=O)c1OC(C)=O	9	-4	0.55	1	0.91	45*	49*
O=c1oc2cc(O)ccc2s1	-11	x	0.52	x	1.1	48*	72*
COc1cccc(CCNC(=O)c2ccc(OC)c(OC3CCN(C(C)C)CC3)c2)c1	-17	x	0.96	x	1.2	4	x
